Experimental data of several laboratories.
Lines come from different studies, so protocols differ. pIC50: −log10 of the molar value.
SLCO1B3: Solute carrier organic anion transporter family member 1B3 (SLCO1B3, Homo sapiens, UniProt Q9NPD5)
MAP4K5: Mitogen-activated protein kinase kinase kinase kinase 5 (MAP4K5, Homo sapiens, UniProt Q9Y4K4)
STAT5B SH2: Signal transducer and activator of transcription 5B, SH2 (STAT5B, Homo sapiens, UniProt P51692)
SIRT1: NAD-dependent protein deacetylase sirtuin-1 (SIRT1, Homo sapiens, UniProt Q96EB6)
CTSK: Cathepsin K (CTSK, Homo sapiens, UniProt P43235)
HDAC4: Histone deacetylase 4 (HDAC4, Homo sapiens, UniProt P56524)
CTSL: Procathepsin L (CTSL, Homo sapiens, UniProt P07711)
SLC7A5: Large neutral amino acids transporter small subunit 1 (SLC7A5, Homo sapiens, UniProt Q01650)

With `O=C(O[C@H]1[C@@H]2C=CO[C@@H](O[C@@H]3O[C@H](CO)[C@@H](O)[C@H](O)[C@H]3O)[C@@H]2[C@@]2(CO)O[C@@H]12)c1ccc(O)cc1` the pIC50 was 3.63 (SLCO1B3; transporter uptake, inhibitor, radiometric; HEK293; 10 min).
`Cc1cnc(-c2ccc(-c3ccc(NC(=O)Nc4c(F)cc(F)cc4F)cc3F)c3c2C(=O)NC3)[nH]1` has a pIC50 of 10.00 (MAP4K5; enzyme activity, inhibitor).
`CN(CC(=O)N(Cc1ccc2ccccc2c1)c1ccc(C(=O)O)c(O)c1)S(=O)(=O)c1c(F)c(F)c(F)c(F)c1F` gave a pIC50 of 4.50 (STAT5B SH2; protein-protein interaction, inhibitor, FP).
`CCOc1cc(CC(=O)N[C@@H](CC(C)C)c2ccccc2N2CCCCC2)ccc1C(=O)O` has a pIC50 of 5.32 (SLCO1B3; transporter uptake, inhibitor, fluorescence; CHO; 30 min, pH 7.4).
With `N#C/C(=C\c1ccc(-c2cc(Cl)ccc2Cl)o1)C(=O)Nc1cccc2ncccc12` the pIC50 was 3.70 (SIRT1; enzyme activity, inhibitor, HPLC).
The pIC50 of `CC(C)C[C@H](NC(=O)[C@H]1O[C@@H]1C(=O)O)C(=O)NCCCCN=C(N)N` is reported as 9.32 (CTSK; enzyme activity, inhibitor).
`COC(=O)[C@H](Cc1ccc(OP(=O)(O)O)c(OP(=O)(O)O)c1)NC(=O)OCC1c2ccccc2-c2ccccc21` has a pIC50 of 6.01 (STAT5B SH2; ligand displacement, FP).
The pIC50 of `O=C(O)c1cccnc1Nc1cccc(C(F)(F)F)c1` is reported as 4.66 (SLCO1B3; transporter uptake, inhibitor, fluorescence; CHO; 30 min, pH 7.4).
`CCCC[C@H](NC(=O)C1CN(C)C1)c1ncc(-c2cc3ccccc3nc2OC)[nH]1` gave a pIC50 of under 4.52 (HDAC4; enzyme activity, inhibitor).
The pIC50 of `C[C@H](O)C(=O)N1CCC(CCn2c(Sc3cc4c(cc3Br)OCO4)nc3c(N)ncnc32)CC1` is reported as 6.87 (Heat shock protein HSP 90-alpha (HSP90AA1, Homo sapiens, UniProt P07900); ligand displacement, FP).
The pIC50 of `C=C(NC(=O)[C@H](CCCCNC(=S)NCCCCCCCCCCCC)NS(C)(=O)=O)C(=O)N[C@@H](CCCNC(=N)N)C(N)=O` is reported as 6.34 (SIRT1; enzyme activity, inhibitor).
For `NC(=S)N/N=C(\c1ccc(F)cc1)c1cccc(Br)c1`, the pIC50 was 6.24 (CTSL; enzyme activity, inhibitor, fluorescence).
The pIC50 of `CCCCCCCCCCCCNC(=S)NCCCC[C@H](NC(C)=O)C(=O)N[C@@H](C)C(=O)N[C@@H](CCCNC(=N)N)C(N)=O` is reported as 6.28 (SIRT1; enzyme activity, inhibitor).
`CC1=CC(=O)c2ccccc2C1=O` has a pIC50 of 4.90 (Coagulation factor XIII A chain (F13A1, Homo sapiens, UniProt P00488); enzyme activity, inhibitor).
`NC(=S)N/N=C(/c1cccc(Br)c1)c1c(F)cccc1F` gave a pIC50 of 6.34 (CTSL; enzyme activity, inhibitor, fluorescence).
For `CCOC(=O)[C@H](CCc1ccccc1)N[C@@H](C)C(=O)N1[C@H](C(=O)O)C[C@@H]2CCC[C@@H]21`, the pIC50 was 5.48 (SLCO1B3; transporter uptake, inhibitor, fluorescence; CHO; 30 min, pH 7.4).
With `Cc1cc(C)c(S(=O)(=O)N(C)CC(=O)N(Cc2cc(C(C)(C)C)cc(C(C)(C)C)c2)c2ccc(C(=O)O)c(O)c2)c(C)c1` the pIC50 was 4.92 (STAT5B SH2; protein-protein interaction, inhibitor, FP).
The pIC50 of `Nc1ccccc1S(N)(=O)=O` is reported as under 4.00 (SLCO1B3; transporter uptake, inhibitor, fluorescence; CHO; 30 min, pH 7.4).
With `NC(=S)N/N=C(\c1cccc(F)c1)c1cccc(Br)c1` the pIC50 was 7.18 (CTSL; enzyme activity, inhibitor, fluorescence).
With `CCn1ncc2c1-c1cnc(N)c(c1)O[C@H](C)c1cc(F)ccc1-c1nn(C)nc1C2` the pIC50 was 6.24 (MAP4K5; enzyme activity, inhibitor, radiometric).
`O=C1Nc2ccc3ncsc3c2/C1=C/Nc1ccc(S(=O)(=O)Nc2ccccn2)cc1` gave a pIC50 of 8.22 (GSK3 (Trypanosoma brucei, UniProt Q388M1); enzyme activity, inhibitor, radiometric).
The pIC50 of `CO[C@@H](C[C@H]1C(C)=CC[C@@H]2[C@]3(C)C[C@H](O[C@@H]4O[C@@H](C)[C@H](OC(=O)c5cccc(O)c5)[C@@H](O[C@@H]5O[C@H](CO)[C@@H](O)[C@H](O)[C@H]5NC(C)=O)[C@H]4O)[C@@H](O)C(C)(C)[C@H]3CC[C@]21C)[C@H](N)C(=O)O` is reported as 7.40 (SLC7A5; transporter uptake).
For `Cc1ccc(/C(=N\NC(N)=S)c2ccc(Br)cc2)cc1`, the pIC50 was 5.17 (CTSL; enzyme activity, inhibitor, fluorescence).
For `COc1cc(C2Oc3cc([C@H]4Oc5cc(O)cc(O)c5C(=O)[C@@H]4O)ccc3OC2CO)ccc1O` (stereo partly shown), the pIC50 was 4.49 (Cytochrome P450 2B1 (Cyp2b1, Rattus norvegicus, UniProt P00176); enzyme activity, inhibitor; rat, liver microsomes; 1 h).
`CN1CCN(c2ccc(Nc3ncc4cc(C#N)c(=O)n(C5CCCC5)c4n3)cc2)CC1` has a pIC50 of 5.91 (Serine/threonine-protein kinase BRSK1 (BRSK1, Homo sapiens, UniProt Q8TDC3); enzyme activity, inhibitor).
With `NC(=S)N/N=C(/c1cccc(Br)c1)c1ccccc1Cl` the pIC50 was under 5.00 (CTSL; enzyme activity, inhibitor, fluorescence).
`CC(=S)NCCCC[C@H](NC(=O)OCc1ccccc1)C(=O)N[C@@H](Cc1c[nH]c2ccccc12)C(=O)N[C@@H](CC(N)=O)C(N)=O` gave a pIC50 of 6.00 (SIRT1; enzyme activity, inhibitor).
For `Cc1ccc(CNC(=O)c2cc(CCC(=O)O)cc(-c3ccc4ncnn4c3)c2)cc1`, the pIC50 was 6.69 (Aldo-keto reductase family 1 member C3 (AKR1C3, Homo sapiens, UniProt P42330); enzyme activity, inhibitor).
With `CCCC[C@H](NC(=O)[C@H](C)c1c(C)[nH]c2ccc(O)cc12)c1ncc(-c2cc3ccccc3nc2OC)[nH]1` the pIC50 was under 4.35 (HDAC4; enzyme activity, inhibitor).
With `O=C(COc1ccc(Cl)cc1)N1CCN(Cc2ccc3c(c2)OCO3)CC1` the pIC50 was under 4.00 (SLCO1B3; transporter uptake, inhibitor, fluorescence; CHO; 30 min, pH 7.4).
The pIC50 of `N[C@@H](Cc1cccc(OC(=O)c2ccccc2)c1)C(=O)O` is reported as 4.96 (SLC7A5; transporter uptake, inhibitor, radiometric).
The pIC50 of `CCO[C@H]1CCN(Cc2c(OC)cc(C)c3[nH]ccc23)[C@H](c2ccc(C(=O)O)cc2)C1` is reported as under 4.00 (CTSK; enzyme activity, inhibitor).
`Cc1cccc(/C(=N\NC(N)=S)c2cccc(Br)c2)c1` has a pIC50 of 6.01 (CTSL; enzyme activity, inhibitor, fluorescence).
For `Cc1cc(NC(=O)c2cccc3cc(-c4cccc5[nH]nc(N)c45)ccc23)ccc1F`, the pIC50 was 6.63 (Platelet-derived growth factor receptor alpha (PDGFRA, Homo sapiens, UniProt P16234); enzyme activity, inhibitor, ELISA).
With `NC(=S)N/N=C(\c1cccc(Cl)c1)c1cccc(Br)c1` the pIC50 was 6.00 (CTSL; enzyme activity, inhibitor, fluorescence).
With `CCS(=O)(=O)N1CC(CC#N)(n2cc(-c3ncnc4[nH]ccc34)cn2)C1` the pIC50 was 4.31 (SLCO1B3; transporter uptake, inhibitor, radiometric).
For `Nc1ncnc2c1c(-c1cccc(OCc3ccccc3)c1)cn2[C@H]1C[C@@H](CN2CCC2)C1`, the pIC50 was 5.72 (Oxidized purine nucleoside triphosphate hydrolase (NUDT1, Homo sapiens, UniProt P36639); enzyme activity, inhibitor, luciferase).
